# Assay results reported in ChEMBL document CHEMBL5154683, “A 5-FU Precursor Designed to Evade Anabolic and Catabolic Drug Pathways and Activated by Pd Chemistry In Vitro and In Vivo” (J Med Chem, 2022).
# Active and inactive are the calls of the source. The rule behind the calls is not given here.
# What was measured:
# [1] = Clearance in male Wistar Han rat at 1 mg/kg, iv administered as single dose measured upto 24 hrs; format: ADME, organism-based; settings: in vivo
# Summary of the method: (§1)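 Male jugular-vein-cannulated Wistar Han rats, 263–319 g, single dose. IV: 1 mg/kg as 2 mL/kg of 0.5 mg/mL in 5% DMSO/95% HPCD (20% w/v), not fasted. PO: 10 mg/kg as 5 mL/kg of 2 mg/mL suspension in 5% DMSO/95% tween 80/HPCD vehicle, fasted overnight. Serial cannula blood sampling 0.083/0.25–24 h (n = 3/route); parent quantified by QToF against calibration curve.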
# [2] = Cmax in female Wistar Han rat at 1000 mg/kg, po administered as single dose measured upto 24 hrs; format: ADME, organism-based; set-up: time < 24 hrs, dose 1000 mg/kg, route po; settings: in vivo
# Summary of the method: (§2)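 Single oral dose 1000 mg/kg in male and female rats, dosing volume 10 mL/kg (n = 6); animals observed 14 days with clinical checks, functional/neurobehavioral tests and body weight, necropsy on d15; exposure parameters from the toxicokinetic arm of this study.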
# [3] = Metabolic stability in human hepatocytes assessed as half life at 1 uM by LC-MS/MS analysis; format: ADME, cell-based, Hepatocyte
# Summary of the method: (§3)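 Suspended hepatocytes (0.5 × 10⁶ cells/mL) in Williams E medium with 2 mM L-glutamine and 25 mM HEPES at 37 °C, compound added with 0.25% v/v DMSO after preincubation; aliquots quenched into methanol with internal standard at time points, centrifuged, supernatant analyzed by LC-MS/MS; two control compounds included.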
# HCT-116 = test: Antiproliferative activity against human HCT-116 cells assessed as increase in cytotoxicity at 1 uM incubated for 5 days in presence of Pd-resin by PrestoBlue dye based assay; format: functional, cell-based; settings: time 5.0 day
# [4] = Tmax in female Wistar Han rat at 1000 mg/kg, po administered as single dose measured upto 24 hrs; format: ADME, organism-based; settings: in vivo; summary of the method: as §2
# [5] = Prodrug conversion in human liver S9 fraction assessed as DH5FU metabolite formation at 1.6 mM incubated for 1 hr in presence of NADPH by 19F-NMR based analysis; format: ADME, subcellular; settings: s9, 1 h, 1600 µM
# Summary of the method: (§4)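 Compound added as 150 mM stock in DMSO-d₆, preincubated 5 min at 37 °C with enzyme mixture, then NADPH added (1 mM) and incubated 1 h at 37 °C, 600 rpm; controls without NADPH and without enzymes. Stopped with EtOAc, dried under N₂, redissolved in DMSO-d₆, DH5FU detected by ¹⁹F NMR vs authentic sample.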
# [6] = Half life in male Wistar Han rat at 1 mg/kg, iv administered as single dose measured upto 24 hrs; format: ADME, organism-based; settings: in vivo; summary of the method: as §1
# [7] = Apparent permeability across apical to basolateral side in human Caco-2 cells assessed as drug recovery at 10 uM measured after 120 mins by LC-MS/MS analysis; format: ADME, cell-based; settings: read-out: Drug recovery
# Summary of the method: (§5)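 Caco-2 cells (P40-60) seeded at 1 × 10⁵ cells/cm² on Transwells, used on day 20; rinsed and equilibrated 40 min in HBSS pH 7.4. Compound at 10 μM in HBSS, 1% v/v DMSO, added apically (A–B) or basolaterally (B–A); 120 min at 37 °C, 5% CO₂. Lucifer yellow monitored monolayer integrity; LC-MS/MS with eight-point calibration; recovery from C₀ and both compartments.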
# [8] = AUC (0 to infinity) in maleWistar Han rat at 1000 mg/kg, po administered as single dose measured upto 24 hrs; format: ADME, organism-based; set-up: time < 24 hrs, dose 1000 mg/kg, route po; settings: male, Wistar Han, in vivo; summary of the method: as §2
# [9] = Metabolic stability in rat hepatocytes assessed as half life at 3 uM by LC-MS/MS analysis; format: ADME, cell-based, Hepatocyte; summary of the method: as §3
# [10] = Prodrug conversion in rat liver S9 fraction assessed as DH5FU metabolite formation at 1.6 mM incubated for 1 hr in presence of NADPH by 19F-NMR based analysis; format: ADME, subcellular; settings: s9, 1 h, 1600 µM; summary of the method: as §4
# [11] = AUC (0 to infinity) in male Wistar Han rat at 1 mg/kg, iv administered as single dose measured upto 24 hrs; format: ADME, organism-based; set-up: time < 24 hrs, dose 1 mg/kg, route iv; settings: in vivo; summary of the method: as §1
# [12] = Toxicity in BALB/c nude mouse xenografted with human HCT-116 cells assessed as change in body weight at 75 to 150 mg/kg, po administered via oral gavage measured daily for 7 days; format: organism-based; settings: in vivo, 168 h, dose 75-150 mg/kg, time 7 day
# Summary of the method: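 Female BALB/c nude mice, 6–7 weeks, inoculated s.c. with 5 × 10⁵ HCT116 cells in 1:1 Matrigel/PBS; at 200–300 mm³ randomized; Pd resins (2 mg in 50 μL) injected intratumorally (groups 1–3), then oral gavage daily for 7 days with 150 or 75 mg/kg or vehicle; untreated group. Body weight daily, clinical signs twice daily.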
# [13] = Apparent permeability across apical to basolateral side in human Caco-2 cells at 10 uM measured after 120 mins by LC-MS/MS analysis; format: ADME, cell-based; summary of the method: as §5
# [14] = AUC (0 to infinity) in female Wistar Han rat at 1000 mg/kg, po administered as single dose measured upto 24 hrs; format: ADME, organism-based; set-up: time < 24 hrs, dose 1000 mg/kg, route po; settings: in vivo; summary of the method: as §2
# [15] = Drug distribution in brain of BALB/c mouse xenografted with human HCT-116 cells at 75 to 150 mg/kg, po administered for 7 days; format: ADME, organism-based; settings: in vivo, 168 h, dose 75-150 mg/kg, time 7 day
# [16] = Toxicity in female Wistar Han rat assessed as mortality at 1000 mg/kg, po administered as single dose measured over 14 days; format: organism-based; settings: in vivo, 336 h, time > 14 day
# Summary of the method: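 Single oral dose of 1000 mg/kg at 10 mL/kg to male and female rats (n = 6), then 14 d observation. Morbidity and mortality checked twice daily. Clinical signs recorded predose, twice on dosing day, then daily. FOB on d1, d7 or d14. Body weight on d1, 2, 5, 8, 11 and 14. Gross necropsy on d15.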
# [17] = Cmax in male Wistar Han rat at 10 mg/kg, po administered as single dose measured upto 24 hrs; format: ADME, organism-based; set-up: time < 24 hrs, dose 10 mg/kg, route po; settings: in vivo; summary of the method: as §1
# [18] = Mean residence time in female Wistar Han rat at 1000 mg/kg, po administered as single dose measured upto 24 hrs; format: ADME, organism-based; settings: in vivo; summary of the method: as §2
# BXPC-3 = test: Antiproliferative activity against human BxPC-3 cells assessed as reduction in cell viability measured after 5 days by PrestoBlue reagent based assay; format: functional; settings: BXPC-3, 120 h
# Summary of the method: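 Cells in 10% FBS, 2 mM L-glutamine media at 37 °C, 5% CO₂ (HCT116 in McCoy's 5A, BxPC-3 in RPMI). Seeded at 3000 (HCT116) or 2500 (BxPC-3) cells/well and grown 48 h. Medium then replaced with drug-containing medium, 0.1% DMSO, for 5 d. PrestoBlue 10% v/v added for 1 h, fluorescence read ex 540/em 590 nm. Normalised to DMSO-only wells; sigmoidal variable-slope fit; n = 3.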
# [19] = Tmax in male Wistar Han rat at 1000 mg/kg, po administered as single dose measured upto 24 hrs; format: ADME, organism-based; settings: in vivo; summary of the method: as §2
# [20] = Cmax in male Wistar Han rat at 1000 mg/kg, po administered as single dose measured upto 24 hrs; format: ADME, organism-based; set-up: time < 24 hrs, dose 1000 mg/kg, route po; settings: in vivo; summary of the method: as §2
# [21] = Drug metabolism in BALB/c mouse bearing HCT-116 tumor assessed as release of 5-FU in plasma at 75 to 150 mg/kg, po administered for 7 days; format: ADME, organism-based; settings: in vivo, 168 h, dose 75-150 mg/kg, time 7 day
# Summary of the method: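 Same HCT116-bearing BALB/c nude mice with intratumoral Pd resins and 7-day oral dosing at 75 or 150 mg/kg; blood collected by microsampling on day 7, 2 h after administration, plasma frozen at –20 °C for analysis.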
compound,measurement,setting,value
C#CCOc1ncc(F)c(OCC#C)n1,clearance,[1],52.1 mL/min/kg
same,Cmax,[2],83.6 µg/mL
same,half-life at 1 µM,[3],5.37 h
same,Activity,HCT-116,Active
same,Tmax,[4],4 h
same,Drug metabolism,[5],Metabolite_Notdetected
same,half-life,[6],0.497 h
same,"recovery at 2 h, 10 µM",[7],79.2%
same,AUC(0-inf),[8],2610 µg·h/mL
same,half-life at 3 µM,[9],6.97 h
same,Drug metabolism,[10],Metabolite_Notdetected
same,AUC(0-inf),[11],0.33 µg·h/mL
same,Activity,[12],Non-Toxic
same,"Papp A→B at 2 h, 10 µM",[13],28.1 ×10⁻⁶ cm/s
same,AUC(0-inf),[14],1470 µg·h/mL
same,Drug uptake,[15],Active
same,Activity,[16],Non-Toxic
same,Cmax,[17],3.61 µg/mL
same,MRT,[18],13.4 h
same,EC50,BXPC-3,> 100 µM
same,Tmax,[19],1 h
same,Cmax,[20],84.7 µg/mL
same,Drug metabolism,[21],Metabolite_Detected
